Test results taken from ChEMBL document CHEMBL1153726, “Synthesis and anticancer activity of sclerophytin-inspired hydroisobenzofurans” (Bioorg Med Chem Lett, 2009).

Columns and labels:
Format in all cases: functional
OVCAR-8 = assay: Growth inhibition of human OVCAR8 cells at 1 nM after 96 hrs by MTT assay; parameters: scale not given: the % may be the effect or the level left
OVCAR-3 [1] = assay: Growth inhibition of human OVCAR-3 cells at 1 nM after 96 hrs by MTT assay; parameters: scale not given: the % may be the effect or the level left
Malme-3M = assay: Growth inhibition of human MALME-3M cells at 1 nM after 96 hrs by MTT assay; parameters: scale not given: the % may be the effect or the level left
U-251 [2] = assay: Growth inhibition of human U251 cells at 1 nM after 96 hrs by MTT assay; parameters: scale not given: the % may be the effect or the level left
SF-268 = assay: Growth inhibition of human SF268 cells at 1 nM after 96 hrs by MTT assay; parameters: scale not given: the % may be the effect or the level left
KM12 = assay: Growth inhibition of human KM12 cells at 1 nM after 96 hrs by MTT assay; parameters: scale not given: the % may be the effect or the level left
NCI-H522 = assay: Growth inhibition of human NCI-H522 cells at 1 nM after 96 hrs by MTT assay; parameters: scale not given: the % may be the effect or the level left
MDA-MB-231 = assay: Growth inhibition of human MDA-MB-231 cells at 10 uM after 96 hrs by MTT assay; parameters: scale not given: the % may be the effect or the level left
MCF7 = assay: Growth inhibition of human MCF7 cells at 10 uM after 96 hrs by MTT assay; parameters: scale not given: the % may be the effect or the level left
RXF 393 = assay: Growth inhibition of human RXF393 cells at 10 uM after 96 hrs by MTT assay; parameters: scale not given: the % may be the effect or the level left
SF-295 [3] = assay: Growth inhibition of human SF295 cells at 10 uM after 96 hrs by MTT assay; parameters: scale not given: the % may be the effect or the level left
NCI-H23 = assay: Growth inhibition of human NCI-H23 cells at 10 uM after 96 hrs by MTT assay; parameters: scale not given: the % may be the effect or the level left
[4] = Growth inhibition of human RPMI8266 cells at 10 uM after 96 hrs by MTT assay; parameters: scale not given: the % may be the effect or the level left
SW-620 = assay: Growth inhibition of human SW620 cells after 96 hrs by MTT assay; settings: SW-620, 96 h
Summary of the method: (§1)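 Tested in the NCI 60-cell-line panel in five-dose format; GI50 and LC50 values reported for each cell line.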

U-251 [5] = assay: Growth inhibition of human U251 cells after 96 hrs by MTT assay; settings: U-251, 96 h; summary of the method: as §1
OVCAR-4 = assay: Growth inhibition of human OVCAR4 cells after 96 hrs by MTT assay; settings: OVCAR-4, 96 h; summary of the method: as §1
ACHN = assay: Growth inhibition of human ACHN cells after 96 hrs by MTT assay
UO-31 [6] = assay: Growth inhibition of human UO31 cells after 96 hrs by MTT assay; settings: UO-31, 96 h; summary of the method: as §1
DU-145 = assay: Growth inhibition of human DU145 cells after 96 hrs by MTT assay; settings: DU-145, 96 h
BT-549 = assay: Growth inhibition of human BT549 cells after 96 hrs by MTT assay; settings: BT-549, 96 h
HCC 2998 = assay: Growth inhibition of human HCC2998 cells after 96 hrs by MTT assay; settings: HCC 2998, 96 h
Summary of the method: (§2)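 Run in the NCI 60 human tumour cell line panel as a five-dose assay. GI50 and LC50 were reported for each cell line.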

NCI-H322M [7] = assay: Growth inhibition of human NCI-H322M cells after 96 hrs by MTT assay; summary of the method: as §2
SR [8] = assay: Growth inhibition of human SR cells after 96 hrs by MTT assay; summary of the method: as §1
MDA-MB-468 = assay: Growth inhibition of human MDA-MB-468 cells at 1 uM after 96 hrs by MTT assay; parameters: scale not given: the % may be the effect or the level left
[9] = Growth inhibition of human Hs 578T cells at 1 uM after 96 hrs by MTT assay; parameters: scale not given: the % may be the effect or the level left
PC-3 = assay: Growth inhibition of human PC3 cells at 100 nM after 96 hrs by MTT assay; parameters: scale not given: the % may be the effect or the level left
UO-31 [10] = assay: Growth inhibition of human UO31 cells at 100 nM after 96 hrs by MTT assay; parameters: scale not given: the % may be the effect or the level left
OVCAR-3 [11] = assay: Growth inhibition of human OVCAR-3 cells at 100 nM after 96 hrs by MTT assay; parameters: scale not given: the % may be the effect or the level left
SF-295 [12] = assay: Growth inhibition of human SF295 cells at 100 nM after 96 hrs by MTT assay; parameters: scale not given: the % may be the effect or the level left
HT-29 = assay: Growth inhibition of human HT-29 cells at 100 nM after 96 hrs by MTT assay; parameters: scale not given: the % may be the effect or the level left
OVCAR-3 [13] = assay: Growth inhibition of human OVCAR-3 cells at 10 nM after 96 hrs by MTT assay; parameters: scale not given: the % may be the effect or the level left
LOX IMVI = assay: Growth inhibition of human LOXIMVI cells at 10 nM after 96 hrs by MTT assay; parameters: scale not given: the % may be the effect or the level left
NCI-H322M [14] = assay: Growth inhibition of human NCI-H322M cells at 10 nM after 96 hrs by MTT assay; parameters: scale not given: the % may be the effect or the level left
UACC-257 = assay: Growth inhibition of human UACC257 cells at 1 uM after 96 hrs by MTT assay; parameters: scale not given: the % may be the effect or the level left
NCI-H460 = assay: Growth inhibition of human NCI-H460 cells at 1 uM after 96 hrs by MTT assay; parameters: scale not given: the % may be the effect or the level left
SR [15] = assay: Growth inhibition of human SR cells at 1 uM after 96 hrs by MTT assay; parameters: scale not given: the % may be the effect or the level left
MOLT-4 = assay: Growth inhibition of human MOLT4 cells at 1 uM after 96 hrs by MTT assay; parameters: scale not given: the % may be the effect or the level left
[16] = read-out: LC50 (the source's name)
[17] = read-out: Log10GI50 (converted)
[18] = read-out: Log10LC50 (converted)

C=C(C)[C@H]1CC=C(C)C2=CO[C@@H](c3ccccc3F)[C@@H]21
Activity (OVCAR-8): 99% | Activity (OVCAR-3 [1]): 88% | Activity (Malme-3M): 97% | Activity (U-251 [2]): 98% | Activity (SF-268): 91% | Activity (KM12): 95% | Activity (NCI-H522): 82% | Activity (MDA-MB-231): 101.47% | Activity (MCF7): 93.7% | Activity (RXF 393): 98.38% | Activity (SF-295 [3]): 85.19% | Activity (NCI-H23): 95.4% | Activity [4]: 18.49% | GI50 (SW-620; read-out: GI50): 4.49 µM | CC50 (SW-620; [16]): 43.4 µM | GI50 (SW-620; [17]): 4.47 µM | CC50 (SW-620; [18]): 43.7 µM | TGI (SW-620; read-out: Log10TGI (converted)): 15.8 µM | TGI (SW-620; read-out: TGI): 15.9 µM | GI50 (U-251 [5]; read-out: GI50): 3.06 µM | CC50 (U-251 [5]; [16]): 37.7 µM | GI50 (U-251 [5]; [17]): 3.09 µM | CC50 (U-251 [5]; [18]): 38 µM | TGI (U-251 [5]; read-out: Log10TGI (converted)): 14.1 µM | TGI (U-251 [5]; read-out: TGI): 14.2 µM | GI50 (OVCAR-4; read-out: GI50): 4.1 µM | CC50 (OVCAR-4; [16]): 86.6 µM | GI50 (OVCAR-4; [17]): 4.07 µM | CC50 (OVCAR-4; [18]): 87.1 µM | TGI (OVCAR-4; read-out: Log10TGI (converted)): 24 µM | TGI (OVCAR-4; read-out: TGI): 23.7 µM | GI50 (ACHN; read-out: GI50): 6.39 µM | CC50 (ACHN; [16]): 43.8 µM | GI50 (ACHN; [17]): 6.46 µM | CC50 (ACHN; [18]): 43.7 µM | TGI (ACHN; read-out: Log10TGI (converted)): 19.1 µM | TGI (ACHN; read-out: TGI): 19 µM | GI50 (UO-31 [6]; read-out: GI50): 6.32 µM | CC50 (UO-31 [6]; [16]): 49.2 µM | GI50 (UO-31 [6]; [17]): 6.31 µM | CC50 (UO-31 [6]; [18]): 49 µM | TGI (UO-31 [6]; read-out: Log10TGI (converted)): 20.9 µM | TGI (UO-31 [6]; read-out: TGI): 20.8 µM | GI50 (DU-145; read-out: GI50): 5.53 µM | CC50 (DU-145; [16]): 94.5 µM | GI50 (DU-145; [17]): 5.5 µM | CC50 (DU-145; [18]): 95.5 µM | TGI (DU-145; read-out: Log10TGI (converted)): 26.3 µM | TGI (DU-145; read-out: TGI): 26.1 µM | GI50 (BT-549; read-out: GI50): 1.72 µM | CC50 (BT-549; [16]): 34 µM | GI50 (BT-549; [17]): 1.7 µM | CC50 (BT-549; [18]): 33.9 µM | TGI (BT-549; read-out: Log10TGI (converted)): 8.32 µM | TGI (BT-549; read-out: TGI): 8.37 µM | GI50 (HCC 2998; read-out: GI50): 6.4 µM | CC50 (HCC 2998; [16]): 45.3 µM | GI50 (HCC 2998; [17]): 6.46 µM | CC50 (HCC 2998; [18]): 45.7 µM | TGI (HCC 2998; read-out: Log10TGI (converted)): 19.5 µM | TGI (HCC 2998; read-out: TGI): 19.3 µM | GI50 (NCI-H322M [7]; read-out: GI50): 9.5 µM | CC50 (NCI-H322M [7]; [16]): 54.6 µM | GI50 (NCI-H322M [7]; [17]): 9.55 µM | CC50 (NCI-H322M [7]; [18]): 55 µM | TGI (NCI-H322M [7]; read-out: Log10TGI (converted)): 23.4 µM | TGI (NCI-H322M [7]; read-out: TGI): 23.2 µM | GI50 (SR [8]; read-out: GI50): 0.798 µM | CC50 (SR [8]; [16]): 23.9 µM | GI50 (SR [8]; [17]): 0.794 µM | CC50 (SR [8]; [18]): 24 µM | TGI (SR [8]; read-out: Log10TGI (converted)): 3.72 µM | TGI (SR [8]; read-out: TGI): 3.67 µM | Activity (MDA-MB-468): 11% | Activity [9]: 28% | Activity (PC-3): 70% | Activity (UO-31 [10]): 81% | Activity (OVCAR-3 [11]): 90% | Activity (SF-295 [12]): 88% | Activity (HT-29): 82% | Activity (OVCAR-3 [13]): 88% | Activity (LOX IMVI): 91% | Activity (NCI-H322M [14]): 84% | Activity (UACC-257): 44% | Activity (NCI-H460): 31% | Activity (SR [15]): -36% | Activity (MOLT-4): -15%
